Results collected from several papers.
Action: inhibitor
MET: Hepatocyte growth factor receptor (MET, Homo sapiens, UniProt P08581)
MET M1250T: Hepatocyte growth factor receptor (MET, Homo sapiens, UniProt P08581, M1250T)

CCCS(=O)(=O)Nc1ccc(F)c(C(=O)c2c[nH]c3ncc(-c4ccc(Cl)cc4)cc23)c1F  inhibition (MET; enzyme activity; 1 µM): < 20%
O=C(CSc1nc2nccnc2c(=O)n1CCc1ccccc1)Nc1nccs1  inhibition (MET; enzyme activity; 10 µM): -2%
CNc1cccc2cc(C(=O)Nc3ccc(C(=O)O)cc3)c(=O)[nH]c12  inhibition (MET; enzyme activity; 10 µM): 1.4%
CNC(=O)c1cc(Oc2ccc(NC(=O)Nc3ccc(Cl)c(C(F)(F)F)c3)cc2)ccn1  inhibition (MET; enzyme activity; 0.3 µM): -22%
CNC(=O)c1cc2c(Oc3ccc(NC(=O)C4(C(=O)Nc5ccc(F)cc5)CC4)cc3)ccnc2cc1OC  inhibition (Hepatocyte growth factor receptor (MET, Homo sapiens, UniProt P08581, Y1230C); enzyme activity, radiometric; 1 µM): 100%
CN(C)C1CCN(CC#Cc2nn(C3CCCC3)c3nc(NCc4ccccc4)ncc23)C1 (centres unmarked)  inhibition (MET; enzyme activity, FRET; 10 µM): 72%
COc1cc2nccc(Oc3ccc(NC(=O)c4c5n(n(-c6ccc(F)cc6)c4=O)CCCC5)cc3)c2cc1OC  inhibition (MET; enzyme activity; 0.1 µM): 98%
COc1cc2ncnc(Nc3ccc(Oc4ccccc4)cc3C)c2cc1OC  inhibition (MET M1250T; enzyme activity; 1 µM): -1%
CSc1nc(C)c(-c2ccnc(Nc3ccc(N4CCOCC4)cc3)c2)[nH]1  inhibition (MET; cell-free assay; 10 µM): 28.2%
COc1cc2ncnc(Nc3ccc(Oc4ccccc4)c(C)c3C)c2cc1OC  inhibition (MET M1250T; enzyme activity; 1 µM): -2%
CC/C(=N\NC(=O)NCc1cccc(O)c1)c1ccc(O)c(C)c1O  inhibition (MET; enzyme activity; 0.1 µM): 1.1%
